Screening data: PubChem BioAssay, several laboratories
PGE2 EP2 inh: blocks the human prostaglandin E2 receptor EP2; hit rate 0.52% among 260,000; C6 glioma cells expressing human EP2, cAMP TR-FRET; cells stimulated with saturating PGE2; inhibition, % at 25 µM; P43116;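 active = percent inhibition above 40 after rounding to a whole number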;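 also: rat C6 glioma host cells with rolipram phosphodiesterase inhibitor present; the protocol text gives 20 µM as final concentration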
GPR7 antag: antagonists of human GPR7 (neuropeptides B/W receptor 1); P48145; GPR7-expressing cells, fluorescence antagonist assay; inhibition, % at 4.4 µM; hit rate 1.1% among 290,000; AID 1861; in the data active = inhibition above about 16%, passing the limit was not always enough;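 also: cells stimulated with the agonist NPW; 0% = agonist with vehicle and 100% = vehicle without agonist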
Target sequence (P48145 whole entry, looked up): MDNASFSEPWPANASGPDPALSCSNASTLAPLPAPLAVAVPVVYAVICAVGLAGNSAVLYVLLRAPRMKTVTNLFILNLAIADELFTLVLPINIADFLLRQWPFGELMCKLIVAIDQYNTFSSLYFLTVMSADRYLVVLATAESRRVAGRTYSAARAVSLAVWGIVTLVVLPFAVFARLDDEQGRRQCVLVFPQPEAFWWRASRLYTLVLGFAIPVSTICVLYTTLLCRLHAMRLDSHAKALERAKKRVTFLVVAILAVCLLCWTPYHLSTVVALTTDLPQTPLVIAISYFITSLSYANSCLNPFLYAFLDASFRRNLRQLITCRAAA
CHO parental Ca: counter-screen for OX1R antagonists: effect in parental CHO cells. parental CHO-K1, ATP-induced calcium, Fluo-8 fluorescence. inhibition, % at 5.6 µM. hit rate 0.63% among 330,000;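 active = inhibition above that plate's mean sample inhibition plus 3 SD, cut at about 26% in these data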;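 also: 0% = ATP-challenged DMSO wells and 100% = DMSO wells without ATP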
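test system = CHO parental line | reagent = ATP stimulus | measured by = intracellular calcium via Fluo-8 no-wash fluorescent dye | control set = ATP and no-ATP DMSO wells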
OX1R antag-1: OX1R (human) antagonism; O43613; OX1R-expressing cells, FRET antagonist read-out; inhibition, % at 6.6 µM; hit rate 1.8% among 330,000; AID 485270; in the data active = inhibition mostly above about 38%, no sharp cut-off; inactive = mostly below about 40%;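 also: 0% = agonist challenge alone and 100% = reference antagonist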
OX1R antag-2: antagonists of human orexin 1 receptor. O43613. CHO/OX1R cells, Fluo-8 calcium fluorescence, orexin A. inhibition, % at 5 µM. hit rate 0.43% among 330,000. AID 434989;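 active = inhibition above its plate's threshold, mean inhibition of all tested compounds on the plate plus 3 SD, cut at about 37% in these data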;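 also: 0% = orexin A challenge wells and 100% = SB-334867-A antagonist wells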
EP2 modulator: EP2 receptor (human) modulation. EP2-expressing cells, cAMP HTRF FRET, PGE2 co-stimulation. induction, % at 25 µM. hit rate 0.83% among 260,000. AID 940;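 active = compounds whose cAMP rise, as percent of the full-agonist control response, exceeds 60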;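 also: rat C6 glioma line stably carrying human EP2 under a CMV promoter; the protocol text gives 20 µM as final concentration; 100% = response of wells given 1 µM PGE2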
EP2 confirm: human EP2 receptor cAMP induction, negative in counter-screens. calls only at 20 µM (by protocol). C6 glioma EP2 cells, cAMP HTRF induction; plus low (about EC15) PGE2 agonist. AID 1080. shares compounds with EP2 modulator. hit rate 47% among 1,300;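 active = cAMP induction above 50% in the main assay while under 30% in all four parallel counter assays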;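 also: rat C6 glioma cells stably expressing human EP2 receptor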
* = called active by the depositor; i = inactive; nt = no result shown; + = active, no number. Only some compounds are listed: those with a hit (about 3.7% of all), similar ones and a draw of the others.

SMILES	PGE2 EP2 inh	GPR7 antag	CHO parental Ca	OX1R antag-1	OX1R antag-2	EP2 modulator	EP2 confirm
O=C(COc1ccc(Cl)cc1)Nc1ccccc1C(=O)NCc1cccnc1	nt	9	-22	37	-20	nt	nt
Cc1ccc(NCCC(=O)c2cccc([N+](=O)[O-])c2)c(C)c1	2	1	-14	10	-18	2	nt
COc1ccc(-c2c(-c3ccc(O)cc3O)n[nH]c2C(F)(F)F)cc1	5	-4	-14	7	-3	23	nt
O=C(Nc1ccccc1)N1CCN(Cc2ccc(Cl)cc2)CC1	5	7	-15	12	-5	-29	nt
COc1cc(CN2CC(=O)N(c3cccc(Cl)c3C)C2=S)cc(OC)c1OC	nt	0	-7	27	13	nt	nt
CCC(C)(C(=O)NC1CCCCC1)N(Cc1cccs1)C(=O)CC1NC(=O)NC1=O (stereo unspecified)	8	-9	3	1	-9	5	nt
COC(=O)c1ccc(-n2nc(C(F)(F)F)c3c2-c2ccoc2CC3)cc1	10	-4	-16	11	-42	72*	i
O=C(Nc1ccccc1Oc1ccccc1)c1cnccn1	4	-10	-11	27	-26	71*	+
COc1ccc(-n2c(CCc3ccccc3)nnc2SCC(=O)c2ccccc2)cc1	15	-4	-15	32	-17	52	i
COc1ccc(-c2nnc3ccc(SCC(=O)Nc4nc5ccccc5s4)nn23)cc1OC	17	-7	-23	13	-17	66*	i
O=C1c2ccccc2OC2(C=Cc3ccccc3O2)N1Cc1ccccc1 (stereo unspecified)	nt	-13	-2	10	-15	76*	+
O=C(N/N=C/c1cccc([N+](=O)[O-])c1)c1cccc2cc[nH]c12	2	5	10	20	11	-4	nt
COc1ccc2nc(N/C(N)=N/C(=S)Nc3ccc(C)c(C)c3)nc(C)c2c1	10	-4	-11	23	-23	-6	nt
O=C(NCCc1ccco1)C(=O)NCC1OCCCN1S(=O)(=O)c1ccc(Cl)cc1 (stereo unspecified)	nt	-19	-14	46	4	nt	nt
COc1cc(O)c2c(=O)cc(C)oc2c1CC=C(C)C	9	nt	nt	nt	nt	92*	+
CCCn1nnnc1NCc1ccc(OC)cc1OC	nt	6	-8	15	-8	nt	nt
CO/N=C/C(=N\Nc1ccccc1)C(=O)c1ccccc1	2	-1	-36	25	-54	84*	+
S=c1[nH]nc(Cc2ccccc2)n1Cc1ccco1	-1	-11	-4	5	-7	53	i
C/C(=C\c1ccc(N)cc1)c1nc2ccccc2[nH]1	nt	-2	-1	22	-24	nt	nt
COc1cc2cc(Br)cc(Br)c2nc1C	14	-6	-12	21	-15	78*	i
O=C(O)c1ccc([N+](=O)[O-])c(P(=O)(O)O)c1	9	nt	nt	nt	nt	7	nt
N#Cc1cc(N2CCOCC2)nc2ccccc12	9	-11	-11	9	-26	-7	nt
CN(C)S(=O)(=O)c1ccc(N2CCCC2)c(C(=O)NNC(=O)c2ccccc2)c1	nt	nt	-20	-1	-13	nt	nt
O=C(CCS(=O)(=O)c1cccc2nsnc12)NC1CCCCCC1	12	-8	-15	66	-5	16	nt
CC1CCC(C(C)C)C(OC(=O)COC(=O)c2ccc(=O)[nH]c2)C1 (stereo unspecified)	15	-11	-26	16	-17	66*	i
Cc1ccc(-n2c(SCC(=O)NCc3cccs3)nnc2-c2ccoc2C)cc1	14	-10	-21	17	-35	33	nt
CCOc1ccccc1C(=O)Nc1ccsc1C(=O)OC	11	-9	-15	69*	-20	81*	+
